ChEMBL document CHEMBL5653631, “A Potent and Selective ULK1 Inhibitor Suppresses Autophagy and Sensitizes Cancer Cells to Nutrient Stress” (iScience, 2018)

Columns and labels:
[1] = biological target: Cyclin-dependent kinase 7 (Homo sapiens) (UniProt P50613); assay: Inhibition of human recombinant CDK7 at 40 nM related to control ULK1
[2] = biological target: Dual specificity protein kinase CLK3 (Homo sapiens) (UniProt P49761); assay: Inhibition of human recombinant CLK3 at 40 nM related to control ULK1
[3] = biological target: Calcium/calmodulin-dependent protein kinase type 1B (Homo sapiens) (UniProt Q6P2M8); assay: Inhibition of human recombinant CaMK1b at 40 nM in presence of ATP by radiometric assay relative to control
[4] = biological target: Homeodomain-interacting protein kinase 1 (Homo sapiens) (UniProt Q86Z02); assay: Inhibition of human recombinant HIPK1 at 40 nM in presence of ATP by radiometric assay relative to control
[5] = biological target: T1, MAP kinase-activated protein kinase 5 (Homo sapiens) (UniProt Q8IW41); assay: Inhibition of human recombinant MAPKAPK5 at 40 nM in presence of ATP by radiometric assay relative to control
T1 sequence (whole entry): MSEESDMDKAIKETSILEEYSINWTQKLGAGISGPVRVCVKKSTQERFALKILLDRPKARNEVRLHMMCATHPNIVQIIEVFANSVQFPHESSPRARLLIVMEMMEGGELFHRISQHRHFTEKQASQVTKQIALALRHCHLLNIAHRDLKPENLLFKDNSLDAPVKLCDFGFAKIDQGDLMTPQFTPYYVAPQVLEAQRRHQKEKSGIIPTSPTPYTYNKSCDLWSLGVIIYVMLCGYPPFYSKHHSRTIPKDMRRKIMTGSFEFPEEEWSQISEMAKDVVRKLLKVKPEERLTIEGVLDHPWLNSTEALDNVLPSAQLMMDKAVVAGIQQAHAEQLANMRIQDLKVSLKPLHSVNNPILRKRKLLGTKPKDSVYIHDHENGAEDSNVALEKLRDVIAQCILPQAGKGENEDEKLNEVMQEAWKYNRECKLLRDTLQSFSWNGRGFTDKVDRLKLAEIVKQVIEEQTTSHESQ

[6] = biological target: T2, Mitogen-activated protein kinase kinase kinase kinase 2 (Homo sapiens) (UniProt Q12851); assay: Inhibition of human recombinant GCK at 40 nM in presence of ATP by radiometric assay relative to control
T2 sequence (whole entry): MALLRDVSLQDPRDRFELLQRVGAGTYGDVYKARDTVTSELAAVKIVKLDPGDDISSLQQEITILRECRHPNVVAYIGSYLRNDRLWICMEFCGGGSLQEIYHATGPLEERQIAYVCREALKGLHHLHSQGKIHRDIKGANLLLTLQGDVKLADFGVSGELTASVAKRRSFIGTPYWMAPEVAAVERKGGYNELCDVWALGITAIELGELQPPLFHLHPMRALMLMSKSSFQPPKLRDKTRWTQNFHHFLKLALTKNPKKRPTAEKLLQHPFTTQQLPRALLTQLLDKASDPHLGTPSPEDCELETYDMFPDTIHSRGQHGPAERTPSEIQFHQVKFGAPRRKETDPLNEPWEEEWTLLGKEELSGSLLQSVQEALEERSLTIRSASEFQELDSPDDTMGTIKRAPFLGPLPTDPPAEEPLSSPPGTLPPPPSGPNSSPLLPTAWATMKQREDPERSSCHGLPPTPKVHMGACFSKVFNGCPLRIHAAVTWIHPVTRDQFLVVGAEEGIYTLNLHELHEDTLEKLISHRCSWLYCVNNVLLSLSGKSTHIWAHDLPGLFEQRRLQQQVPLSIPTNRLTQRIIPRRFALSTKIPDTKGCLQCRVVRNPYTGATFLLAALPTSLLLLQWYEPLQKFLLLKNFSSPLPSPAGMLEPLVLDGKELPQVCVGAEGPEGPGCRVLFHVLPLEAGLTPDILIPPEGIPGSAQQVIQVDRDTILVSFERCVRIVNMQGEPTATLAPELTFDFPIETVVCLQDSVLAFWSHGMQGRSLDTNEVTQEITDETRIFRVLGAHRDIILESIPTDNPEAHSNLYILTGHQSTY

[7] = biological target: T3, Testis-specific serine/threonine-protein kinase 4 (Homo sapiens) (UniProt Q6SA08); assay: Inhibition of human recombinant TSSK4 at 15 nM related to control ULK1
T3 sequence (whole entry): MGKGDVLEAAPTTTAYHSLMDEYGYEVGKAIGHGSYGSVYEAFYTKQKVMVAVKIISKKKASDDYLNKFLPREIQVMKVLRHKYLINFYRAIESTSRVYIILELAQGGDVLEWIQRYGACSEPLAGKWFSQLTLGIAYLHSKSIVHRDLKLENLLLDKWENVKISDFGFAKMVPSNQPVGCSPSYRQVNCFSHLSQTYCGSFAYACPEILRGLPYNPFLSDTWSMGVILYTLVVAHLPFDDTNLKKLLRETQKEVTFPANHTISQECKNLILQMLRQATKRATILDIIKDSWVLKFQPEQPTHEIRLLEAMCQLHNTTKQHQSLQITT

[8] = species: Homo sapiens; assay: Inhibition of human recombinant ABL at 15 nM in presence of ATP by radiometric assay relative to control
How it was run: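 Panel of 327 recombinant human kinases in radiometric activity assays, each screened in duplicate at a single inhibitor concentration; percent activity remaining relative to vehicle control, percent inhibition taken as 100 minus activity remaining.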

[9] = biological target: Calcium/calmodulin-dependent protein kinase type 1B (Homo sapiens) (UniProt Q6P2M8); assay: Inhibition of human recombinant CaMK1b at 500 nM in presence of ATP by radiometric assay relative to control
[10] = biological target: Glycogen synthase kinase-3 beta (Homo sapiens) (UniProt P49841); assay: Inhibition of human recombinant GSK3B at 500 nM related to control ULK1
[11] = biological target: T4, Serine/threonine-protein kinase STK11 (Homo sapiens) (UniProt Q15831); assay: Inhibition of human recombinant LKB1 at 500 nM related to control ULK1
T4 sequence (whole entry): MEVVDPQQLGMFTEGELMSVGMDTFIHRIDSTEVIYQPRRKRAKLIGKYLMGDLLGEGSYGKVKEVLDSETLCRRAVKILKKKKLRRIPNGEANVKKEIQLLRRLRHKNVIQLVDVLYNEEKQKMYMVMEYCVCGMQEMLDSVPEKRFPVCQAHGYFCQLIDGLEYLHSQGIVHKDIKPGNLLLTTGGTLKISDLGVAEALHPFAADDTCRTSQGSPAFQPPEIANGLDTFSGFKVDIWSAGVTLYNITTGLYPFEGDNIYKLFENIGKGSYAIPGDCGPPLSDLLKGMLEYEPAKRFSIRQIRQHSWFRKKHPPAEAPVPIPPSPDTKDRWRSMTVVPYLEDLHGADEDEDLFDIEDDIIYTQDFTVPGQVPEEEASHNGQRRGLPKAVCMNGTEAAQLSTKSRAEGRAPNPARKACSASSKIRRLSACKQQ

Chain of Calcium/calmodulin-dependent protein kinase type 1B (Homo sapiens) (Q6P2M8 whole entry): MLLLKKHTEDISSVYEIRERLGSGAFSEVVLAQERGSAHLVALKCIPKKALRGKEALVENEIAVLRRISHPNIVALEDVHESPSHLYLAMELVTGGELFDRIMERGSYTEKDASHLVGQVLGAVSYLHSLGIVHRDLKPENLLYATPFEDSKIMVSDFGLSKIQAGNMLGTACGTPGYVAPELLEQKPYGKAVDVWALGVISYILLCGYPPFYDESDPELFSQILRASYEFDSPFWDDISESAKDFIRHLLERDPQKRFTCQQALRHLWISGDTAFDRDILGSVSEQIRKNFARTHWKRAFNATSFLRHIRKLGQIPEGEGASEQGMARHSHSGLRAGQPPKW
Chain of Glycogen synthase kinase-3 beta (Homo sapiens) (P49841 whole entry, looked up): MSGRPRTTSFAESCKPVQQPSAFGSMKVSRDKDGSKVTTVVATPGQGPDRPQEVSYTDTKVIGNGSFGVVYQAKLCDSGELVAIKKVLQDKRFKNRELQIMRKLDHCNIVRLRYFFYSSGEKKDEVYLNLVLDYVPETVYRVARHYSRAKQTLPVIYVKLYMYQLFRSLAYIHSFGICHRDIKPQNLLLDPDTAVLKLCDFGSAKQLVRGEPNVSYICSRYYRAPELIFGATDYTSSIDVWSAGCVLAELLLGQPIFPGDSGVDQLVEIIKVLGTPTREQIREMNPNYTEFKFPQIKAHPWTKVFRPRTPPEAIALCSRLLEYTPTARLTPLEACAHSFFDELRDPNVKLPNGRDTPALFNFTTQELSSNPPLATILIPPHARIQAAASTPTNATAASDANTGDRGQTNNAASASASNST
Chain of Homeodomain-interacting protein kinase 1 (Homo sapiens) (Q86Z02 whole entry, looked up): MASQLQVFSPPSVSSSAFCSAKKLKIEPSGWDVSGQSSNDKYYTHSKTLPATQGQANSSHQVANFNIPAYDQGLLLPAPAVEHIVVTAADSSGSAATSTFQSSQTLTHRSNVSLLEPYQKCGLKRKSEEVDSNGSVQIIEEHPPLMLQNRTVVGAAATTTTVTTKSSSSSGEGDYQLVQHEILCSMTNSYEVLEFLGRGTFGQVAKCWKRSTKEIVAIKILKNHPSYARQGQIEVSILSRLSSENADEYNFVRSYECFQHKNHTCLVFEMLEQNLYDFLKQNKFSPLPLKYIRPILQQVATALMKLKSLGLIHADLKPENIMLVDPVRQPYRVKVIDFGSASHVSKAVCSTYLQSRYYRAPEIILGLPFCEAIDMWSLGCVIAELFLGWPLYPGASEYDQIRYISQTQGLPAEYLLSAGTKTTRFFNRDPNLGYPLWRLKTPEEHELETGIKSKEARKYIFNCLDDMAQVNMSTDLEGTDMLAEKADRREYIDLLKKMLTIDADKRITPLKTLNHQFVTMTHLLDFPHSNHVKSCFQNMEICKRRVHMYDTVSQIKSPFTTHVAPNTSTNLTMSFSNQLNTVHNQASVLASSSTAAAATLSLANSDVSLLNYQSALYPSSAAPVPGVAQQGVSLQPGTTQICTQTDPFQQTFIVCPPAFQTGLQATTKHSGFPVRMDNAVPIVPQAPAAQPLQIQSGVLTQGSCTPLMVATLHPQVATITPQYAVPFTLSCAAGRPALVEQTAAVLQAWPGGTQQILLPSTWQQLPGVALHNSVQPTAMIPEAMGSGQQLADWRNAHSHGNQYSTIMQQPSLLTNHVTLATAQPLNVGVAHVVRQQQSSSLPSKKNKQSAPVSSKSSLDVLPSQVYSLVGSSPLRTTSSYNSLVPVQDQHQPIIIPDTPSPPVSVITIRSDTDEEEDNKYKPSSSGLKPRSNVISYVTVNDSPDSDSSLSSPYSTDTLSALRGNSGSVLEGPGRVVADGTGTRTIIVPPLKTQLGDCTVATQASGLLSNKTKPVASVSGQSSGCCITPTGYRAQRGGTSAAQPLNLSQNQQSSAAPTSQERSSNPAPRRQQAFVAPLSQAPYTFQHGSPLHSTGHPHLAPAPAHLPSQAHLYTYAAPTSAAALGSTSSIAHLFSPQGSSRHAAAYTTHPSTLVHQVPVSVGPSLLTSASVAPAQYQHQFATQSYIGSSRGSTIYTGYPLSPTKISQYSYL
Chain of Cyclin-dependent kinase 7 (Homo sapiens) (P50613 whole entry): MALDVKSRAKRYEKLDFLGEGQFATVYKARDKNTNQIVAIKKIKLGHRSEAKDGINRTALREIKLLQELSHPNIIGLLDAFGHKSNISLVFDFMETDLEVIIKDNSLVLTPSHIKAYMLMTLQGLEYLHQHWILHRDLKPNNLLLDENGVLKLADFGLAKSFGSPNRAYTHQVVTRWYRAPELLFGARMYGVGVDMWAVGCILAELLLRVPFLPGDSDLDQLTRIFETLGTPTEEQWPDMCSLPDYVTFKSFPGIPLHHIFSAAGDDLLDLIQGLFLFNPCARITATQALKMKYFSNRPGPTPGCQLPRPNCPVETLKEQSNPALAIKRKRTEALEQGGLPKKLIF
Chain of Dual specificity protein kinase CLK3 (Homo sapiens) (P49761 whole entry, looked up): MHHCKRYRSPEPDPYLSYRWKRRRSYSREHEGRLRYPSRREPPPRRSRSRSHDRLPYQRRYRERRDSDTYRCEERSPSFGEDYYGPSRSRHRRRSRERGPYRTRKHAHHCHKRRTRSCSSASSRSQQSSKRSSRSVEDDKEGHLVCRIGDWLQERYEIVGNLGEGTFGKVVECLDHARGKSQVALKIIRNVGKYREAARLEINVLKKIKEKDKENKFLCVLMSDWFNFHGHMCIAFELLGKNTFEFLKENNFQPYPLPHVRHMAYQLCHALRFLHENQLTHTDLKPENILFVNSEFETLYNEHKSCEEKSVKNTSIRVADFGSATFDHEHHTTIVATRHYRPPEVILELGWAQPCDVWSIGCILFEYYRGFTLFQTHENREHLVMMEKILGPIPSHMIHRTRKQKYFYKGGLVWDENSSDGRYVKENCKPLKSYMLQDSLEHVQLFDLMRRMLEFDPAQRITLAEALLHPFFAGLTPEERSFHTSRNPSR

O=C(N[C@@H](C1CC1)C(F)(F)F)c1cc(-c2cnn3cc(-c4ccc(F)cc4)cnc23)cs1
fold change (FC) [1]: 0.32 | fold change (FC) [2]: 0 | inhibition [3]: 0% | inhibition [4]: 0% | inhibition [5]: 0% | inhibition [6]: 0%

CC(C)[C@H](NC(=O)c1cc(-c2cnn3cc(-c4ccc(OCCN5CCCCC5)cc4)cnc23)cs1)C(F)(F)F
fold change (FC) [7]: 0 | inhibition [8]: 82%

CNC(=O)c1ccccc1Oc1nc(Nc2cc(OC)c(OC)c(OC)c2)ncc1Br
inhibition [9]: 0% | fold change (FC) [10]: 0 | fold change (FC) [11]: 0.16
